Assay outcomes as filed in PubChem.
This is a sample that favours compounds with a hit; in the whole collection about 2.9% have one here.
CHO-K1 Ca PAM: nonselective activator or artifact in parental CHO-K1 calcium assay. activation, % at 3 µM. ATP EC20, Fluo-8 calcium fluorescence; 0% at ATP EC20, 100% at ATP max. 360,000 compounds, 0.02% hits;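 active = activation above the run cutoff, the mean activation of all test compounds plus 3 SD, cut at about 40% in these data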;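 note: peak over basal fluorescence ratio in a 140 s read after ATP addition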
CHO parental Ca: counter-screen for OX1R antagonists: effect in parental CHO cells. parental CHO-K1, ATP-induced calcium, Fluo-8 fluorescence. inhibition, % at 5.6 µM. 330,000 compounds, 0.63% hits. AID 463079;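 active = inhibition above that plate's mean sample inhibition plus 3 SD, cut at about 26% in these data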
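Measured by: calcium-sensitive Fluo-8 fluorescence / Test system: CHO parental line / Controls: ATP-challenged DMSO wells low, unchallenged DMSO wells high / Measure: % inhibition / Compound: single nominal dose of 5.6 µM per compound / Replicates: single well per compound, no replicates / Reagent: ATP as calcium-mobilizing challenge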
CHO-K1 Ca antag: M1 antagonist counterscreen hit in parental CHO-K1 cells | AID 602250 | 360,000 compounds, 0.6% hits | ATP-induced calcium, Fluo-8 fluorescence | inhibition, % at 3 µM;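 active = inhibition above a per-plate cutoff, the plate's mean sample inhibition plus 3 SD, cut at about 24% in these data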
OX1R antag-1: antagonists of human orexin 1 receptor (OX1R) | O43613 | OX1R-expressing cells, FRET antagonist read-out | inhibition, % at 6.6 µM | 330,000 compounds, 1.8% hits | AID 485270; in the data active = inhibition mostly above about 38%, no sharp cut-off; inactive = mostly below about 40%
Target sequence (O43613 whole entry, looked up): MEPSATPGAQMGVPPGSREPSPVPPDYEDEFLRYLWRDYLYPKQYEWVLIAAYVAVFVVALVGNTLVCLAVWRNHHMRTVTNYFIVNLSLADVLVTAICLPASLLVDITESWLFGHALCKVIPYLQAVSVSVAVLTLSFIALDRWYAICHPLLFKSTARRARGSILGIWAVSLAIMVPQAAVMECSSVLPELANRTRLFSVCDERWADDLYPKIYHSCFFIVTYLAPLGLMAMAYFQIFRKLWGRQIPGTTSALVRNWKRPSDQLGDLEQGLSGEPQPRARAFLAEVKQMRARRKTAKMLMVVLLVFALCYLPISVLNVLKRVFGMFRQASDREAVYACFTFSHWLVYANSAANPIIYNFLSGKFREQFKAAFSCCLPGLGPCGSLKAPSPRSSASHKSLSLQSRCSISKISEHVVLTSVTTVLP
OX1R antag-2: blocks the human orexin 1 receptor. O43613. CHO/OX1R cells, Fluo-8 calcium fluorescence, orexin A. inhibition, % at 5 µM. 330,000 compounds, 0.43% hits;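 active = inhibition above its plate's threshold, mean inhibition of all tested compounds on the plate plus 3 SD, cut at about 37% in these data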
M1 ag parental: nonselective activator or artifact in parental CHO-K1 cells | AID 602248 | 360,000 compounds, 0.48% hits | activation, % at 3 µM | Fluo-8 calcium fluorescence; scaled to maximal ATP response, vehicle zero; in the data active = activation above about 15%;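 note: untransfected CHO-K1 host cells lacking M1 receptor as counterscreen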
A number is an active result; - = inactive; . = no result given.

SMILES	CHO-K1 Ca PAM	CHO parental Ca	CHO-K1 Ca antag	OX1R antag-1	OX1R antag-2	M1 ag parental
O=C(CN1CCOCC1)Nc1nc2ccc([N+](=O)[O-])cc2s1	-	-	-	62	-	-
CCN1/C(=C/c2ccc3cc(C)ccc3[n+]2CC)Sc2cc(C)ccc21	-	.	43	.	.	22
Nc1nonc1-n1nnc(C(=O)N/N=C/c2cccs2)c1-c1ccc2c(c1)OCO2	-	-	-	-	-	42
CCOc1ccc(NC(=O)c2ccccc2CO)cc1	-	-	30	-	-	-
O=c1[nH]c2ccccc2nc1/C=C(\O)c1cccs1	-	-	-	-	-	15
O=Cc1c[nH]c2ccc(OCc3ccccc3)cc12	-	-	-	-	-	-
Cc1ccc(S(=O)(=O)CCC(=O)OCC(=O)c2c(N)n(CC(C)C)c(=O)n(C)c2=O)cc1	-	-	-	-	-	18
COc1ccc(/[N+]([O-])=C/c2ccco2)cc1	-	-	-	-	-	-
O=C(CN1C(=O)/C(=C\c2ccccc2Br)Oc2ccccc21)NCCCN1CCOCC1	-	-	-	49	-	-
CC(C)=NNc1cnnc2ccc([N+](=O)[O-])cc12	-	.	-	.	.	-
CC[C@H](C)Cc1cn([C@@H](CCCN=C(NC(=O)OC(C)(C)C)NC(=O)OC(C)(C)C)C(=O)NCCCCCCCCCCC(=O)N2CCN(C(=O)OC(C)(C)C)CC2)nn1	-	-	-	-	-	-
O=C(CCS(=O)(=O)Cc1ccccc1)Nc1ncc([N+](=O)[O-])s1	-	-	-	49	-	-
CCc1ccc(N=Nc2ccc(O)c3[nH]cnc23)cc1	-	-	-	-	46.5	-
O=C(CSc1nnc2scc(-c3ccccc3)n12)Nc1nsc(-c2ccccc2)n1	-	-	-	73	-	-
COc1ccc(NC(=O)c2cccc(N3C(=O)C4C5C=CC(C6CC56)C4C3=O)c2)c(OC)c1 (centres undefined)	-	-	-	-	-	18
Cc1ccccc1C(=O)c1cccn1CC(=O)NCC(C)c1ccccc1 (centres undefined)	-	-	-	38.9	-	-
O=C(NCC1CC1(Cl)Cl)Nc1ccc(Cl)c(Cl)c1 (centres undefined)	-	33	-	-	-	-
O=c1cc(-c2c(F)c(F)c(F)c(F)c2F)oc2c(F)c(F)c(F)c(F)c12	.	68	.	45	43	.
Cc1ccc(C)c(N2CCN(C(=O)CCC(=O)Nc3nnc(C(F)(F)F)s3)CC2)c1	-	-	-	-	-	-
NNC(=O)CS(=O)(=O)CS(=O)(=O)CC(=O)NN	-	-	72	-	-	-
CN(C)c1ccc2c(c1)OC(N)=C(C#N)C2c1cccc(F)c1 (centres undefined)	-	-	-	-	-	17
CC1=CC(C)C2(CO)COC(c3cccnc3)C1C2C (centres undefined)	-	-	28	-	-	-
O=C(CSc1nc(O)cc(=O)n1C1CCCC1)Nc1cccc(Cl)c1Cl	-	-	-	-	-	-
Fc1ccc(-c2csc3[n+]2CCS3)cc1	-	-	-	-	-	-
C=CCc1cccc(/C=N/NC(=O)c2ccccc2Br)c1O	44	-	-	-	-	-
SMILES	CHO-K1 Ca PAM	CHO parental Ca	CHO-K1 Ca antag	OX1R antag-1	OX1R antag-2	M1 ag parental
c1ccc(OCCNc2ccn3nc(-c4cccs4)cc3n2)cc1	-	.	-	.	.	-
O=C(CSc1ccc(-c2cccs2)nn1)NCc1ccccc1Cl	.	-	.	70	-	.
O=C(N/N=C/c1ccccc1C(F)(F)F)c1ccc2nc[nH]c2c1	-	-	-	-	-	-
c1ccc(CNc2nc(-c3cccs3)nc3ccccc23)nc1	-	-	-	54	-	-
O=C(CNC(=O)c1ccccc1)N/N=C/c1cccs1	-	-	-	-	-	-
COc1sc(SC)cc1/C=N/NC(=O)c1ccncc1	-	-	-	-	-	-
O=C(N/N=C/c1ccccc1)c1ccc(N2CCCC2=O)cc1	-	-	-	-	-	-
CC(C)C[C@H](NC(=O)c1[nH]cnc1C(=O)Nc1ccc(CNC(=O)OC(C)(C)C)cc1)C(=O)OC(C)(C)C	48	-	-	-	-	-
COc1cc(C(=O)NCc2cc3ccccc3n2C)cc(OC)c1OC	-	-	-	-	-	16
CCCCC[C@@H]1[C@@H]2C(=C(OCC)C[C@@H]3C(=O)N(c4ccccc4)C(=O)[C@H]23)[C@H](c2ccccc2)N1S(=O)(=O)c1ccc(C)cc1	-	.	24.7	.	.	-
CCOC(=O)N1CCC(NC(=O)c2cc(C(=O)Nc3ccc(OCC)cc3)ccc2CO)CC1	-	-	-	-	-	-
O=C(CCc1ccc(O)cc1)c1c(O)cc(O)cc1O	-	-	-	-	-	-
Clc1ccc(-n2cnc3c(Cl)ncnc32)cc1Cl	-	.	-	.	.	-
O=C(O)CC(c1ccc(Cl)cc1)N1Cc2ccccc2C1=O (centres undefined)	-	-	-	-	-	-
COc1ccc(CN(C(=O)CN2C(=O)COc3ccccc32)C2CCCC2)c(OC)c1	-	-	-	58	-	-
COC(=O)c1cn(C(=O)c2ccc(F)cc2)c2ccccc12	-	-	-	-	-	-
O=C(Nc1cccc([N+](=O)[O-])c1)NC1CCCCCCC1	-	.	-	.	.	16
CCc1sc(C(=O)Nc2ccc(OC)c(S(=O)(=O)N3CCOCC3)c2)cc1C	-	-	-	-	-	-
COc1ccc(CN(C)C(=O)CNC(=O)c2sc3ccccc3c2Cl)c(OC)c1	-	.	-	.	.	-
CC(C)CCNC(=O)C1CC(c2ccc(C(F)(F)F)cc2)=NO1 (centres undefined)	-	52	-	-	-	-
COc1cccc(-c2nc(CS(=O)(=O)CC(=O)Nc3cccc(C)c3C)c(C)o2)c1	-	-	-	-	-	-
Cc1ccc(/C=C/C(=O)N2CCC(Cc3ccccc3)CC2)cc1	-	-	-	-	-	-
Cc1ccc(S(=O)(=O)CC(=O)Nc2ncc([N+](=O)[O-])s2)cc1	-	-	-	-	-	-
CSc1nc(Oc2ccc(F)cc2F)cc(C(F)(F)F)n1	-	-	26	-	-	-
CCCOC(=O)c1ccc(NC(=O)c2cc(OC)c(OC)c(OC)c2Br)cc1	-	-	-	-	-	-
COC(=O)c1ccc(Oc2ccc3nnc(C)n3n2)cc1	-	-	-	-	-	-
N#Cc1ccc(OCC(O)CN2CCN(c3ncc(C(F)(F)F)cc3Cl)CC2)cc1 (centres undefined)	-	-	-	-	-	-
Cc1ccccc1OCC(=O)NCC(=O)OCC(=O)c1ccc([N+](=O)[O-])cc1	-	-	-	-	-	-
Cc1ccc(-c2nc(CSCC(=O)N3CCN(c4ccccn4)CC3)c(C)o2)cc1	-	-	-	-	-	-
